ChEMBL document CHEMBL3098025, “Optimization of potency and pharmacokinetics of tricyclic indole derived inhibitors of HCV NS5B polymerase. Identification of ester prodrugs with improved oral pharmacokinetics” (Bioorg Med Chem, 2014)

How the values were obtained:
[1] = AUC (0 to 6 hrs) in Sprague-Dawley rat at 10 mg/kg, po; format: ADME, organism-based; set-up: time < 6 hr, dose 10 mg/kg, route oral; conditions: plasma
In short: (§1)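 Sprague Dawley rats received esters orally at 10 mg/kg in 0.4% methylcellulose, given as trifluoroacetate salts. Plasma levels of both the intact ester prodrug and the acid metabolite were measured. AUC was integrated over 0–6 h after dosing.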

Hepatitis C virus = experiment: Antiviral activity against HCV1b assessed as inhibition of viral replication; format: functional, organism-based, Hepacivirus hominis; conditions: genotype 1b
In short: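 In the cell-based HCV replicon assay, viral RNA levels were measured. EC50 is the concentration giving a 50% reduction in replicon RNA.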

[2] = Inhibition of HCV1b NS5B polymerase; set-up: species or system Hepatitis C virus subtype 1b
Rattus norvegicus [3] = experiment: Prodrug conversion in Sprague-Dawley rat assessed as AUC (0 to 6 hrs) of parent compound level at 10 mg/kg, po; format: ADME, organism-based; set-up: time < 6 hr, dose 10 mg/kg, route oral; conditions: in vivo; in short: as §1
Rattus norvegicus [4] = experiment: Prodrug conversion in Sprague-Dawley rat assessed as AUC (0 to 6 hrs) of 6-((6-Chloro-1H-benzo[d]imidazol-5-yl)methyl)-4-fluoro-8-(2-oxo-1,2-dihydropyridin-3-yl)-6H-furo[2,3-e]indole-7-carboxylic acid level at 10 mg/kg, po; format: ADME, organism-based; set-up: time < 6 hr, dose 10 mg/kg, route oral; conditions: in vivo; in short: as §1
Cynomolgus monkey [5] = experiment: Prodrug conversion in cynomolgus monkey assessed as AUC (0 to 24 hrs) of 4-Fluoro-6-((6-fluoro-1H-indazol-5-yl)methyl)-8-(2-oxo-1,2-dihydropyridin-3-yl)-6H-furo[2,3-e]indole-7-carboxylic acid level at 3 mg/kg, po; format: ADME, organism-based, Macaca fascicularis; set-up: time < 24 hr, dose 3 mg/kg, route oral; conditions: in vivo
Rattus norvegicus [6] = experiment: Prodrug conversion in Sprague-Dawley rat assessed as AUC (0 to 24 hrs) of 4-Fluoro-6-((6-fluoro-1H-indazol-5-yl)methyl)-8-(2-oxo-1,2-dihydropyridin-3-yl)-6H-furo[2,3-e]indole-7-carboxylic acid level at 10 mg/kg, po; format: ADME, organism-based; set-up: time < 24 hr, dose 10 mg/kg, route oral; conditions: in vivo
In short: (§2)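 Dimethylaminoethyl ester prodrugs were dosed orally to rats at 10 mg/kg in 0.4% methylcellulose.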

[7] = AUC (0 to 6 hrs) in cynomolgus monkey at 3 mg/kg, po; format: ADME, organism-based, Macaca fascicularis; set-up: time < 6 hr, dose 3 mg/kg, route oral; conditions: plasma
Cynomolgus monkey [8] = experiment: Prodrug conversion in cynomolgus monkey assessed as AUC (0 to 24 hrs) of 4-Fluoro-6-((6-methyl-1H-indazol-5-yl)methyl)-8-(2-oxo-1,2-dihydropyridin-3-yl)-6H-furo[2,3-e]indole-7-carboxylic acid level at 3 mg/kg, po; format: ADME, organism-based, Macaca fascicularis; set-up: time < 24 hr, dose 3 mg/kg, route oral; conditions: in vivo
Rattus norvegicus [9] = experiment: Prodrug conversion in Sprague-Dawley rat assessed as AUC (0 to 24 hrs) of 4-Fluoro-6-((6-methyl-1H-indazol-5-yl)methyl)-8-(2-oxo-1,2-dihydropyridin-3-yl)-6H-furo[2,3-e]indole-7-carboxylic acid level at 10 mg/kg, po; format: ADME, organism-based; set-up: time < 24 hr, dose 10 mg/kg, route oral; conditions: in vivo; in short: as §2
Cynomolgus monkey [10] = experiment: Prodrug conversion in cynomolgus monkey assessed as AUC (0 to 24 hrs) of 4-Fluoro-6-((6-fluoro-1H-benzo[d]imidazol-5-yl)methyl)-8-(2-oxo-1,2-dihydropyridin-3-yl)-6H-furo[2,3-e]indole-7-carboxylic acid level at 3 mg/kg, po; format: ADME, organism-based, Macaca fascicularis; set-up: time < 24 hr, dose 3 mg/kg, route oral; conditions: in vivo
Rattus norvegicus [11] = experiment: Prodrug conversion in Sprague-Dawley rat assessed as AUC (0 to 24 hrs) of 4-Fluoro-6-((6-fluoro-1H-benzo[d]imidazol-5-yl)methyl)-8-(2-oxo-1,2-dihydropyridin-3-yl)-6H-furo[2,3-e]indole-7-carboxylic acid level at 10 mg/kg, po; format: ADME, organism-based; set-up: time < 24 hr, dose 10 mg/kg, route oral; conditions: in vivo; in short: as §2

Molecule Nc1n[nH]c2cc(Cn3c(C(=O)O)c(-c4ccc[nH]c4=O)c4c5occc5c(F)cc43)c(F)cc12 has an AUC(0-t) at 6 h [1] of 3.6 µM·h, an EC50 (Hepatitis C virus) of 12 nM and an IC50 [2] of 5 nM.

Work on CCOC(=O)c1c(-c2ccc[nH]c2=O)c2c3occc3c(F)cc2n1Cc1cc2[nH]cnc2cc1Cl yielded an AUC (Rattus norvegicus [3]) of 0.1 µM·h.

Molecule CC(OC(=O)c1c(-c2ccc[nH]c2=O)c2c3occc3c(F)cc2n1Cc1cc2[nH]cnc2cc1Cl)c1ccccc1 (configuration not stated) has an AUC (Rattus norvegicus [4]) of 0.2 µM·h and an AUC (Rattus norvegicus [3]) of 0.3 µM·h.

For CN(C)CCCOC(=O)c1c(-c2ccc[nH]c2=O)c2c3occc3c(F)cc2n1Cc1cc2[nH]cnc2cc1Cl.O=C(O)C(F)(F)F, the AUC (Rattus norvegicus [4]) was 0.7 µM·h and the AUC (Rattus norvegicus [3]) was 9.1 µM·h.

Work on O=C(O)c1c(-c2ccc[nH]c2=O)c2c3occc3c(F)cc2n1Cc1cc2[nH]cnc2cc1F yielded an AUC(0-t) at 6 h [1] of 7.7 µM·h, an EC50 (Hepatitis C virus) of 7 nM and an IC50 [2] of 3 nM.

For Nc1n[nH]c2cc(F)c(Cn3c(C(=O)O)c(-c4ccc[nH]c4=O)c4c5occc5c(F)cc43)cc12, the AUC(0-t) at 6 h [1] was 2.1 µM·h, the EC50 (Hepatitis C virus) was 3 nM and the IC50 [2] was 4 nM.

Cc1cc2[nH]ncc2cc1Cn1c(C(=O)O)c(-c2ccc[nH]c2=O)c2c3occc3c(F)cc21 gave an AUC(0-t) at 6 h [1] of 2.1 µM·h, an EC50 (Hepatitis C virus) of 2 nM and an IC50 [2] of 3 nM.

CN(C)CCOC(=O)c1c(-c2ccc[nH]c2=O)c2c3occc3c(F)cc2n1Cc1cc2cn[nH]c2cc1F.O=C(O)C(F)(F)F gave an AUC (Cynomolgus monkey [5]) of 33 µM·h, an AUC (Rattus norvegicus [6]) of 222 µM·h and an EC50 (Hepatitis C virus) of 6 nM.

O=C(O)c1c(-c2ccc[nH]c2=O)c2c3occc3c(F)cc2n1Cc1cc2cn[nH]c2cc1F showed an AUC(0-t) at 6 h [7] of 1 µM·h, an AUC(0-t) at 6 h [1] of 9.3 µM·h and an EC50 (Hepatitis C virus) of 4 nM. It also gave an IC50 [2] of 3 nM.

Work on O=C(O)c1c(-c2ccc[nH]c2=O)c2c3occc3cc(F)c2n1Cc1cc(F)ccc1F yielded an EC50 (Hepatitis C virus) of 2600 nM and an IC50 [2] of 17 nM.

In the case of Cc1cc2[nH]ncc2cc1Cn1c(C(=O)OCCN(C)C)c(-c2ccc[nH]c2=O)c2c3occc3c(F)cc21.O=C(O)C(F)(F)F, the AUC (Cynomolgus monkey [8]) is reported as 10.7 µM·h, the AUC (Rattus norvegicus [9]) is reported as 79 µM·h and the EC50 (Hepatitis C virus) is reported as 2 nM.

With COCCOC(=O)c1c(-c2ccc[nH]c2=O)c2c3occc3c(F)cc2n1Cc1cc2[nH]cnc2cc1Cl the AUC (Rattus norvegicus [4]) was 1.1 µM·h and the AUC (Rattus norvegicus [3]) was 0.2 µM·h.

With CN(C)CCOC(=O)c1c(-c2ccc[nH]c2=O)c2c3occc3c(F)cc2n1Cc1cc2[nH]cnc2cc1F.O=C(O)C(F)(F)F the AUC (Cynomolgus monkey [10]) was 14.6 µM·h, the AUC (Rattus norvegicus [11]) was 159 µM·h and the EC50 (Hepatitis C virus) was 6 nM.

For O=C(O)c1c(-c2ccc[nH]c2=O)c2c3occc3c(F)cc2n1Cc1ccc2nc[nH]c2c1, the AUC(0-t) at 6 h [1] was 9.3 µM·h, the EC50 (Hepatitis C virus) was 30 nM and the IC50 [2] was 5 nM.
